Series [1] has as its target Glutamate NMDA receptor; Grin1/Grin2c (Rattus norvegicus) (UniProt P35439+Q00961). Kind of series: Positive allosteric modulation of recombinant rat GluN1a/GluN2C receptor expressed in Xenopus laevis oocytes assessed as increase in glycine/L-glutamate-induced channel current at 30 uM by two-electrode voltage clamp method relative to control. It is filed as cell-based. Summed up: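 Oocytes expressing rat GluN1/GluN2C or GluN2D, held at −40 mV in HEPES-buffered Ba2+ solution, pH 7.4, 23 °C. Current given as percent of agonist-alone response. Doubling concentration is the concentration giving 2-fold response; reported as […] log. 6–19 oocytes from 2–3 frogs.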

Series [2] deals with Ionotropic glutamate receptor NMDA 1/2D (Rattus norvegicus) (UniProt P35439+Q62645). Kind of series: Positive allosteric modulation of recombinant rat GluN1a/GluN2D receptor expressed in Xenopus laevis oocytes assessed as increase in glycine/L-glutamate-induced channel current at 30 uM by two-electrode voltage clamp method relative to control. It is filed as cell-based. In short, it runs like this: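 Oocytes expressing rat GluN1/GluN2C or GluN2D, held at −40 mV in HEPES-buffered Ba2+ solution, pH 7.4, 23 °C. […] Current given as percent of agonist-alone response. […] Doubling concentration is the concentration giving 2-fold response; reported as […] log. 6–19 oocytes from 2–3 frogs.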
In general terms: Two-electrode voltage clamp holds a large cell at a set potential and records current.

Series [3] addresses Glutamate NMDA receptor; Grin1/Grin2a (Rattus norvegicus, UniProt P35439+Q00959). Kind of series: Positive allosteric modulation of recombinant rat GluN1a/GluN2A receptor expressed in Xenopus laevis oocytes assessed as increase in glycine/L-glutamate-induced channel current at 10 to 30 uM by two-electrode voltage clamp method relative to control. The format is cell-based. Summed up:
(§1)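 TEVC at −40 mV, 23 °C, in 90 NaCl/1 KCl/0.5 BaCl/0.005 EDTA/10 HEPES (mM), pH 7.4. Oocytes expressed rat GluN1/GluN2A or GluN1/GluN2B. […] Some GluN2A oocytes were BAPTA-loaded. 4–17 oocytes from 1–3 frogs.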

In series [4] the target is Glutamate NMDA receptor; Grin1/Grin2b (Rattus norvegicus, UniProt P35439+Q00960). Briefly: Positive allosteric modulation of recombinant rat GluN1a/GluN2B receptor expressed in Xenopus laevis oocytes assessed as increase in glycine/L-glutamate-induced channel current at 10 to 30 uM by two-electrode voltage clamp method relative to control. It is filed as cell-based. Summed up:
as §1

The target in series [5] is Glutamate NMDA receptor; Grin1/Grin2c (Rattus norvegicus, UniProt P35439+Q00961).
For series [6], the target named is Ionotropic glutamate receptor NMDA 1/2D (Rattus norvegicus, UniProt P35439+Q62645).

SMILES strings stand for the structures.

Chain of Glutamate NMDA receptor; Grin1/Grin2b (Q00960 whole entry, other chains not shown): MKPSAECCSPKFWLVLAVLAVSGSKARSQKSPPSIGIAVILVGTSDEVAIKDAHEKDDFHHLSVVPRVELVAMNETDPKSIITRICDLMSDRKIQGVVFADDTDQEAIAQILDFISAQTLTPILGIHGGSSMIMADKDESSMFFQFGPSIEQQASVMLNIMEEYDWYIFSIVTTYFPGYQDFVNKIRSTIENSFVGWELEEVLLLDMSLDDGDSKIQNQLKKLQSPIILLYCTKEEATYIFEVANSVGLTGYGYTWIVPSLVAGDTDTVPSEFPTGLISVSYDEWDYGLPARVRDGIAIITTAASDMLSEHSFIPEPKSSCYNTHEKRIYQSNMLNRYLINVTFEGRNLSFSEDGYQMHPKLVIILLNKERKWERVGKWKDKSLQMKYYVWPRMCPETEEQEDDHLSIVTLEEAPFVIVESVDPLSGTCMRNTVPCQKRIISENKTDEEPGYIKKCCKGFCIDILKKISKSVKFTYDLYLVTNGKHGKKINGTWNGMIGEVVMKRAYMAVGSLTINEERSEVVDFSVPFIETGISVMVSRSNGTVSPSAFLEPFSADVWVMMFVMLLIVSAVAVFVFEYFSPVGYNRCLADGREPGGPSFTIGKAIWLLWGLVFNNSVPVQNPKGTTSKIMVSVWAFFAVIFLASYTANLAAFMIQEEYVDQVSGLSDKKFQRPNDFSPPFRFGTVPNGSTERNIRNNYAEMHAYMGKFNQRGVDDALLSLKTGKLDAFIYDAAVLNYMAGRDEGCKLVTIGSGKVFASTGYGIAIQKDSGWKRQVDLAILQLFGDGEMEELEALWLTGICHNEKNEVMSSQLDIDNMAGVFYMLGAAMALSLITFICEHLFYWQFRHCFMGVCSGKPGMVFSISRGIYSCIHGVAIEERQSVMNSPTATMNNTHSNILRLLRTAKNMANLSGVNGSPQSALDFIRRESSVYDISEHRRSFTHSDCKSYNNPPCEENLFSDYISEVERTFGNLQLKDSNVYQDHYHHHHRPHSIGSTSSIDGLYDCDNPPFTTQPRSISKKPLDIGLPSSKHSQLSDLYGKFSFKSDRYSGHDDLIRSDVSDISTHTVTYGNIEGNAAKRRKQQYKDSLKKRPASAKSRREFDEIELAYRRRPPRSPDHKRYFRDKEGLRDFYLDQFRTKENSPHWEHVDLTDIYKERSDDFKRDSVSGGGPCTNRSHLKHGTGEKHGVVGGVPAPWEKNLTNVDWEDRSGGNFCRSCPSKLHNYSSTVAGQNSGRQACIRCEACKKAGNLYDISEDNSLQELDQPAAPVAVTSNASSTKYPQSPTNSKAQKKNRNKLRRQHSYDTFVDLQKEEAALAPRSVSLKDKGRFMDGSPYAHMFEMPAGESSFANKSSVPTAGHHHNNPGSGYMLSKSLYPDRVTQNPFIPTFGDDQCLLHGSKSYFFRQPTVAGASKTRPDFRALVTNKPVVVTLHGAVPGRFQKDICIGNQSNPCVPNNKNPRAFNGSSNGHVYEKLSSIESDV
Chain of Glutamate NMDA receptor; Grin1/Grin2a (Q00959 whole entry, other chains not shown): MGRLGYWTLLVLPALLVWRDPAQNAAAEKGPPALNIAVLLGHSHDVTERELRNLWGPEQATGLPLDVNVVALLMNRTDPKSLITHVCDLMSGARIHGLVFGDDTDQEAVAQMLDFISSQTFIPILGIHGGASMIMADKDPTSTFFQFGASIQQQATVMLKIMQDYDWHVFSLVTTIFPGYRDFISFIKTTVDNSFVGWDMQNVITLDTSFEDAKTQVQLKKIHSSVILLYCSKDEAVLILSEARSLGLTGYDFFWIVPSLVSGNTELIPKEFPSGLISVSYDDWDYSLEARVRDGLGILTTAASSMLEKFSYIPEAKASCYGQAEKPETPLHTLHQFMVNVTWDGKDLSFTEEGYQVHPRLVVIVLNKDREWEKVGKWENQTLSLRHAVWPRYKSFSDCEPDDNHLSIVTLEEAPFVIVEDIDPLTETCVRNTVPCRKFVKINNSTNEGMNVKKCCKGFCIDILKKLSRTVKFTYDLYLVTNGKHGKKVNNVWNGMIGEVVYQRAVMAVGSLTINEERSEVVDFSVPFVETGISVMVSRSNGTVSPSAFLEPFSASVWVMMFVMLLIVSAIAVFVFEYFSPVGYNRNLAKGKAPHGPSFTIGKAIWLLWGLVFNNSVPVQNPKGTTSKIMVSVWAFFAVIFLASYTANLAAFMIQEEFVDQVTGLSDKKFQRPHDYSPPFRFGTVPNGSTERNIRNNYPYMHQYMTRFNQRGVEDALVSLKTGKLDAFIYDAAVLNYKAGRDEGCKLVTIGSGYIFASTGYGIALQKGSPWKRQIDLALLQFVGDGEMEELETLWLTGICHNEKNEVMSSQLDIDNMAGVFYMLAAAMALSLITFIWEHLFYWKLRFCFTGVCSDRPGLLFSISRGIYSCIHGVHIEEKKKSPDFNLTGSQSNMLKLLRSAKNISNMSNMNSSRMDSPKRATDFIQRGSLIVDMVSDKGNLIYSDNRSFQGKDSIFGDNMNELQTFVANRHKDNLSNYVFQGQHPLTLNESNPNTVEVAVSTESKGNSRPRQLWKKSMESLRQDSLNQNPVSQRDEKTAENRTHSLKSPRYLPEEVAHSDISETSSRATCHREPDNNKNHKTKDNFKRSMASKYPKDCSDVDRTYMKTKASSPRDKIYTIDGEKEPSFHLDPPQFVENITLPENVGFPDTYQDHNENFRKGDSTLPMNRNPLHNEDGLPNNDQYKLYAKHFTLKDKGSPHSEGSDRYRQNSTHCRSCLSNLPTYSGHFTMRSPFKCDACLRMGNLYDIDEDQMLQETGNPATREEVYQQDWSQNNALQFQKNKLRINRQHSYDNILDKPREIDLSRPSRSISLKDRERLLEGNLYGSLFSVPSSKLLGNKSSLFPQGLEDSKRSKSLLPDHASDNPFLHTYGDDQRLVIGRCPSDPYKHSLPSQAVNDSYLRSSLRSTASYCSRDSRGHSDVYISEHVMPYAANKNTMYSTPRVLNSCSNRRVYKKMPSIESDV

Regarding `COc1ccc(OCC2c3occc3CCN2C(=O)c2cccc(Cl)c2)cc1` (centres undefined), the %max was 340% in series [1] and 470% in series [2]. The Activity result in series [3] and in series [4] was “Not Active” throughout. Moreover, the EC50 in series [5] was 6.31 µM; in series [6], 7.94 µM.
Regarding `COc1ccc(OCC2c3cnn(C)c3CCN2C(=O)c2cccc(Cl)c2)cc1` (centres undefined), the %max in series [1] was 210%; in series [2], 220%. Besides, the Activity entry in series [3] and in series [4] was “Not Active” throughout.
On to `CCCN1C(=O)Cc2cc(OC)ccc2C1COc1ccc(OC)cc1` (centres undefined), for which the %max in series [1] amounted to 97%; in series [2], 94%. Further, the Activity result in series [3] and in series [4] was “Not Active” in each case.
`COc1cc2c(cc1OC)C(COc1ncccn1)N(C(=O)c1cccc(C(F)(F)F)c1)CC2` (centres undefined): the figures for the %max in series [1] and in series [2] were 97% and 95%, respectively. Moreover, the Activity result in series [3] and in series [4] was “Not Active” in each case.
With `COc1ccc(OCC2c3ccc(OCC(C)C)cc3CC(=O)N2Cc2cccc(Cl)c2)cc1` (centres undefined), the %max amounted to 280% in series [1] and 370% in series [2]. The Activity in series [3] and in series [4] was 130% throughout. Further, the EC50 in series [5] is 0.398 µM; in series [6] it was 0.631 µM.
Regarding `COc1ccc(OCC2c3sccc3CCN2C(=O)/C=C/C(F)(F)F)cc1` (centres undefined), the %max amounted to 290% in series [1] and 330% in series [2]. In addition, the Activity result in series [3] and in series [4] was “Not Active” each time. The EC50 is 12.6 µM in series [5] and 15.8 µM in series [6].
For `COc1ccc(OCC2c3sc(C)nc3CCN2C(=O)c2cccc(Cl)c2)cc1` (centres undefined), the %max in series [1] and in series [2] was 100% each time. Moreover, the Activity result in series [3] and in series [4] was “Not Active” each time.
`COc1ccc(OCC2c3cc(OC)c(OC)cc3CC(=O)N2Cc2cccc(Cl)c2)cc1` (centres undefined): the %max in series [1] came to 270%; in series [2], 340%. Moreover, the Activity result in series [3] and in series [4] was “Not Active” in each case. In addition, the values for the EC50 in series [5] and in series [6] were 5.01 µM and 10 µM, respectively.
Consider `COc1cc2c(cc1OC)C(COc1cccnc1)N(C(=O)c1cccc(C(F)(F)F)c1)CC2` (centres undefined), for which the results for the %max in series [1] and in series [2] were 90% and 88%, respectively. Further, the Activity entry in series [3] and in series [4] was “Not Active” each time.
For the compound `COc1ccc(OCC2c3ccc(OC(C)C)cc3CC(=O)N2Cc2cccc(C(F)(F)F)c2)cc1` (centres undefined), the figures for the %max in series [1] and in series [2] were 280% and 310%, respectively. The Activity result in series [3] and in series [4] was “Not Active” in each case. The EC50 in series [5] was 0.398 µM; in series [6], 0.631 µM.
For the compound `COc1ccc(OCC2c3cc(OC)c(OC)cc3CCN2C(=O)c2cccc(C(F)(F)F)c2)cc1` (centres undefined), the Activity result in series [3] and in series [4] was “Not Active” each time.
Consider `COc1ccc(OCC2c3ccc(OC)cc3CC(=O)N2Cc2c[nH]nn2)cc1` (centres undefined), for which the %max in series [1] was 110%; in series [2] it was 98%. In addition, the Activity entry in series [3] and in series [4] was “Not Active” throughout.
Turning to `COc1ccc(OCC2c3ccc(OC)cc3CC(=O)N2CCc2c[nH]c3ccccc23)cc1` (centres undefined), the %max in series [1] and in series [2] was 85% each time. Moreover, the Activity entry in series [3] and in series [4] was “Not Active” in each case.
Consider `COc1ccc(OCC2c3ccc(OC)cc3CC(=O)N2CCCC(F)(F)F)cc1` (centres undefined), for which the %max was 290% in series [1] and 450% in series [2]. The Activity entry in series [3] and in series [4] was “Not Active” each time. In addition, the values for the EC50 in series [5] and in series [6] were 7.94 µM and 20 µM, respectively.
On to `COc1ccc(OCC2c3ccc(OC(C)C)cc3CC(=O)N2Cc2cccc(F)c2)cc1` (centres undefined), for which the %max in series [1] amounted to 320%; in series [2] it was 330%. The Activity in series [3] and in series [4] was 130% in each case. Also, the figures for the EC50 in series [5] and in series [6] were 1 µM and 2 µM, respectively.
As to `COc1ccc(OCC2c3ccc(OC(C)C)cc3CCN2C(=O)c2cccc(C(F)(F)F)c2)cc1` (centres undefined), the Activity result in series [3] and in series [4] was “Not Active” each time. In addition, the EC50 in series [5] was 1.58 µM; in series [6] it was 2.51 µM.
For `COc1ccc(OCC2c3cc(OC)c(OC)cc3CCN2C(=O)c2cccc(Cl)c2)s1` (centres undefined), the values for the %max in series [1] and in series [2] were 100% and 110%, respectively. Besides, the Activity entry in series [3] and in series [4] was “Not Active” throughout.
In the case of `COc1ccc(OCC2c3sccc3CCN2C(=O)c2ccc(Cl)s2)cc1` (centres undefined), the %max is 290% in series [1] and 400% in series [2]. The Activity entry in series [3] and in series [4] was “Not Active” each time. In addition, the EC50 in series [5] and in series [6] was 5.01 µM throughout.
Regarding `COc1ccc(OCC2c3ccc(OC)cc3CC(=O)N2Cc2cccc(Cl)c2)cc1` (centres undefined), the %max in series [1] worked out at 270%; in series [2], 330%. Moreover, the Activity result in series [3] and in series [4] was “Not Active” throughout. Also, the EC50 is 2 µM in series [5] and 2.51 µM in series [6].
For `COc1ccc(OCC2c3ccc(OC)cc3CC(=O)N2CCCN(C)C)cc1` (centres undefined), the %max in series [1] stood at 110%; in series [2], 96%. Further, the Activity entry in series [3] and in series [4] was “Not Active” in each case.
For the compound `COc1ccc(OCC2c3ccc(OC(C)C)cc3CC(=O)N2Cc2cccc(Cl)c2)cc1` (centres undefined), the %max was found to be 350% in series [1] and 370% in series [2]. The Activity result in series [3] and in series [4] was “Not Active” each time. In addition, the EC50 in series [5] is 0.398 µM; in series [6] it was 0.501 µM.
Consider `COc1cc2c(cc1OC)C(COC1CCOCC1)N(C(=O)c1cccc(C(F)(F)F)c1)CC2` (centres undefined), for which the %max in series [1] worked out at 100%; in series [2], 95%. Moreover, the Activity result in series [3] and in series [4] was “Not Active” in each case.
For `COc1ccc(OCC2c3ccsc3CCN2C(=S)c2cccc(Cl)c2)cc1` (centres undefined), the %max in series [1] worked out at 97%; in series [2] it was 94%. In addition, the Activity entry in series [3] and in series [4] was “Not Active” in each case.
Take `COc1ccc(OCC2c3ccccc3CCN2C(=O)c2cccc(Cl)c2)cc1` (centres undefined): the %max in series [1] came to 260%; in series [2], 300%. Besides, the Activity entry in series [3] and in series [4] was “Not Active” each time. For the same compound, the EC50 in series [5] was 6.31 µM; in series [6], 7.94 µM.
As to `COc1ccc(OCC2c3ccc(OC(C)C)cc3CCN2C(=O)c2cccc(Cl)c2)cc1` (centres undefined), the values for the %max in series [1] and in series [2] were 240% and 250%, respectively. Further, the Activity result in series [3] and in series [4] was “Not Active” throughout. This compound also had an EC50 in series [6] of 3.16 µM.
As to `COc1cc2c(cc1OC)C(COc1ccccn1)N(C(=O)c1cccc(C(F)(F)F)c1)CC2` (centres undefined), the values for the %max in series [1] and in series [2] were 96% and 97%, respectively. Further, the Activity entry in series [3] and in series [4] was “Not Active” throughout.
As to `COc1ccc(OCC2c3ccc(OC(C)C)cc3CCN2C(=O)c2cccc(F)c2)cc1` (centres undefined), the Activity result in series [3] and in series [4] was “Not Active” each time. The compound also showed an EC50 in series [6] of 7.94 µM.
For `COc1ccc(OCC2c3ccc(OCC(C)C)cc3CCN2C(=O)c2cccc(Cl)c2)cc1` (centres undefined), the Activity entry in series [3] and in series [4] was “Not Active” in each case. Moreover, the EC50 was 1 µM in series [5] and 1.26 µM in series [6].
`COc1cc2c(cc1OC)C(CO)N(C(=O)c1cccc(C(F)(F)F)c1)CC2` (centres undefined): the %max in series [1] stood at 98%; in series [2], 95%. Further, the Activity result in series [3] and in series [4] was “Not Active” in each case.
For the compound `COCCOCCN1C(=O)Cc2cc(OC)ccc2C1COc1ccc(OC)cc1` (centres undefined), the %max worked out at 98% in series [1] and 100% in series [2]. Also, the Activity result in series [3] and in series [4] was “Not Active” in each case.
As to `COc1ccc(OCC2c3cccn3CC(=S)N2Cc2cccc(C(F)(F)F)c2)cc1` (centres undefined), the %max in series [1] was determined as 120%; in series [2] it was 110%. For the same compound, the Activity entry in series [3] and in series [4] was “Not Active” each time.

What is called EC50 is the concentration that produces a half-maximal response. High values mean a less potent agent, low ones a more potent agent.
